hERG protect: hERG (human) protection from proarrhythmic block; CHO-hERG, FluxOR thallium flux, dofetilide IC70 present; activation (rescue from dofetilide block), less the hit threshold, % at 10 µM; 310,000 compounds, 0.51% hits; AID 1511;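 active = activation above the mean of controls blocked by dofetilide plus 5 SD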;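 note: thallium influx through hERG after potassium depolarization seen as dye fluorescence rise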
KCNQ1 act: potentiates or activates the human KCNQ1 potassium channel; CHO-K1 KCNQ1, thallium flux FluxOR fluorescence; stronger effect = higher value; B-score at 10 µM; 310,000 compounds, 0.35% hits; P51787;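 active = fluorescence ratio B-score, a plate-corrected score, at least three library SD, with initial intensity B-score within 5 SD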
Target sequence (P51787 whole entry, looked up): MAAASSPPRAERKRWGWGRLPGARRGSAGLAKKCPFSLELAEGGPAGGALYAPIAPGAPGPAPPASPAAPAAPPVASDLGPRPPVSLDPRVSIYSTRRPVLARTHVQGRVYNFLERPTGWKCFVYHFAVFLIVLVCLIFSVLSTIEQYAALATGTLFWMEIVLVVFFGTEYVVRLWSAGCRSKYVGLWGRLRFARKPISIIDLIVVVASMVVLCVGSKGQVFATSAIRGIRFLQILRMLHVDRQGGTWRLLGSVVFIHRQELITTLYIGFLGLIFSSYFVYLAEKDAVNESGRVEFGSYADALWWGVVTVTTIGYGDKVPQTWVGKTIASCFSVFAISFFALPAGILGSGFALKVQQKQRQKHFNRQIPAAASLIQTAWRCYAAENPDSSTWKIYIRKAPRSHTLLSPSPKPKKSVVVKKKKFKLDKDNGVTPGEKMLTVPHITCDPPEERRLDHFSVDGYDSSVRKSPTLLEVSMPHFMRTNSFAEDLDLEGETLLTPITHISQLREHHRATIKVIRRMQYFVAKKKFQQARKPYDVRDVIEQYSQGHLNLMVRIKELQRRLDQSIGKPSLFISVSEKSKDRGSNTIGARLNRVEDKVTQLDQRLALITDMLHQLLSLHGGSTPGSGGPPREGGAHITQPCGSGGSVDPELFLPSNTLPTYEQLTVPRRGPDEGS
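Assay system: CHO-K1 cells stably expressing KCNQ1; Medium: assay buffer with matched DMSO; Also added: K+/Tl+ depolarizing stimulus; Dosing: single dose; Timing: dye 90 min, compound 20 min, room temperature; Measured by: kinetic FluxOR thallium fluorescence, 10-s 1-Hz baseline, 110-s post-stimulus read; Read-out: peak-minus-minimum fluorescence over initial fluorescence, negative-control normalized, B-scored.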
KCNK9 inh: blocks the human KCNK9 two-pore domain potassium channel. B-score at 10 µM. 310,000 compounds, 1.2% hits. HEK293 KCNK9, FluxOR thallium flux fluorescence; stronger effect = lower value. Q9NPC2;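 active = ratio B-score over 3 SD below the library mean, with starting fluorescence within 5 SD of its mean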;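 note: negative B-score means less thallium flux so channel inhibition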
KCNK3 inh: human KCNK3 channel inhibition, primary screen | O14649 | CHO-KCNK3 thallium flux, FluxOR fluorescence; stronger effect = lower value | B-score at 10 µM | 340,000 compounds, 0.84% hits | AID 602410;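 active = B-score under library mean minus 4 SD, starting fluorescence ratio at most library mean plus 5 SD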;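 note: more negative B-score means stronger inhibition of thallium flux through KCNK3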
Kir21 block: blocks the mouse Kir2.1 inward-rectifier potassium channel; B-score at 10 µM; P35561; AID 1672; HEK293-Kir2.1, FluxOR thallium flux fluorescence; stronger effect = lower value; 310,000 compounds, 0.85% hits;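 active = fluorescence ratio B-score at or below minus 3 SD of library scores, with starting-brightness B-score within 2 SD, cut at about -4.2 in these data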;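 note: channel flux triggered by added potassium and thallium sulfate stimulus; B-score of peak minus minimum fluorescence over baseline after thallium stimulus; more negative B-score means stronger Kir2.1 block with less thallium influx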
KCNQ1 inh: blocks the human KCNQ1 potassium channel; B-score at 10 µM; P51787; CHO-K1 KCNQ1, FluxOR thallium flux fluorescence; stronger effect = higher value; 310,000 compounds, 1.3% hits; AID 2642;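 active = compounds whose thallium flux B-score, printed positive for inhibition, exceeds three library SD while starting fluorescence stays within three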;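 note: channel opened by potassium depolarization with thallium stimulus after 20 min compound exposure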
Active calls of the source: *; i = inactive; . = no result shown. The list is not random: actives were taken first. Their share in the collection is about 3.8%.

SMILES	hERG protect	KCNQ1 act	KCNK9 inh	KCNK3 inh	Kir21 block	KCNQ1 inh
CCOC(=O)c1c(NC(=O)C2c3ccccc3Oc3ccccc32)sc(C(C)=O)c1C	-11.5	i	-7.35*	i	2.34	i
O=C(NCC1CC1)c1cc(-c2ccccc2)nn1CC1CC(c2cccc([N+](=O)[O-])c2)=NO1 (stereo not drawn)	-8.2	i	-8.34*	i	2.79	i
CCCCNC(=S)NNC(=O)c1cc(-c2ccncc2)nc2ccccc12	-11.2	i	i	i	-0.35	i
O=C(Cc1coc2cc3c(cc12)CCC3)OCC(=O)N1CCCC1=O	-4.5	i	i	i	0.18	i
CCOC(=O)c1sc2nc(CC(=O)OC)nc(NCCN(CC)CC)c2c1C	-6.9	i	i	i	0.76	i
COc1ccc(NC(=S)NCCc2ccccc2OC)c(OC)c1	-10.0	i	i	i	-5.65*	i
c1ccc(Nc2c(-c3ccco3)nc3ccccn23)cc1	-7.2	i	i	i	1.63	i
CCOC(=O)c1c(NC(=O)CSc2nnc(-c3ccc(C)cc3)o2)sc(C(C)=O)c1C	.	.	.	-10.1*	.	.
CC(C)c1ccc(OCC(=O)NNC(=S)NC(=O)c2cccs2)c(Br)c1	-12.1	30*	i	i	-0.67	i
CCCOC1CCCN(Cc2nc(-c3cnccn3)no2)C1 (stereo not drawn)	-17.4	i	i	i	-0.1	i
Nc1nnnn1CC(=O)N/N=C/c1ccccn1	-12.2	i	i	i	-0.01	i
COc1cc2c(cc1OC)CN(C(=O)c1nn(Cc3ccccc3)c(=O)c3ccccc13)CC2	.	.	.	-9.27*	.	.
O=C(NC1CCN(Cc2ccccc2)CC1)c1ccc2c(c1)[nH]c(=O)n2Cc1ccc(F)cc1	-16.6	i	i	i	-1.91	i
OCCNCCOc1ccccc1F	-2.5	i	i	i	0.43	i
Cc1ccc(C)c(OCC(=O)N/N=C/c2c(C)nn(-c3ccccc3)c2Cl)c1C	-10.2	i	i	i	-4.37*	i
N#Cc1nnn(-c2ccc(Cl)cc2)c1N	-9.0	i	i	i	-0.05	i
O=C(Cc1ncc(C(F)(F)F)cc1Cl)NCc1ccco1	-11.6	i	i	i	-0.49	i
O=C(c1ccc(-c2ccccc2)cc1)C1CCCN(C(=O)c2ccncc2)C1 (stereo not drawn)	-12.5	i	i	i	0.73	i
Cc1ccc(-c2csc(NC(=S)NC(=O)c3ccco3)n2)cc1	-5.1	28*	i	i	1	i
C=C1c2cccc(C(F)(F)F)c2O[C@H](C(=O)OCC)[C@H]1OC	.	.	.	i	.	.
COc1cccc(NC(=S)NCCN2CCOCC2)c1	-12.4	12*	i	i	-1.38	i
CCCCn1nnc(NC(=O)Cc2ccc(Cl)cc2)n1	6.0*	i	i	i	1.1	i
COc1ccc(-c2csc(=Nc3c(C)n(C)n(-c4ccccc4)c3=O)n2C(C)(C)C)cc1	5.1*	i	i	i	-0.84	i
Cc1cc(C)c(C)c(S(=O)(=O)N2CCSCC2)c1C	-5.4	i	i	i	-4.45*	i
CC(=O)N(Cc1ccccc1C)c1cccc(C)c1C	-4.9	i	i	i	-4.58*	i
SMILES	hERG protect	KCNQ1 act	KCNK9 inh	KCNK3 inh	Kir21 block	KCNQ1 inh
COc1cccc(CNC(=O)CCCn2c(=S)[nH]c3cc4c(cc3c2=O)OCO4)c1	-4.3	i	i	i	-0.01	i
COC(=O)c1ccnc(/C=N/O)c1	6.2*	i	i	i	0.36	i
COc1cccc(NC(=S)N(CCc2c(C)[nH]c3ccccc23)Cc2cccs2)c1	.	.	.	-9.23*	.	.
COC(=O)c1ccccc1NC(=O)/C=C/C(=O)O	-0.2	i	i	i	-0.07	i
Clc1ccc2c(c1)C(N1CCNCC1)Cc1ccccc1S2 (stereo not drawn)	-22.6	i	i	i	-13.6*	6*
O=S(=O)(NCCSc1ccc(Cl)cc1)c1ccc2c(c1)OCCO2	-1.6	i	i	i	-5.38*	i
CCOc1cc(C2C(C#N)=C(N)OC3=C2C(=O)CC(C)(C)C3)cc([N+](=O)[O-])c1O (stereo not drawn)	-3.6	i	i	i	-0.03	i
CC(CCc1ccccc1)NCc1cccc2ccccc12 (stereo not drawn)	-12.3	i	i	i	-9.68*	i
O=C(Cn1cccc1C(=O)c1ccccc1)NCCCN1CCOCC1	-1.3	i	i	i	0.56	i
COc1ccccc1C(=O)OCc1nc(N)nc(Nc2ccccc2C)n1	-2.4	i	i	i	-5.17*	i
CN1/C(=C\C(=O)CSc2nnc(NCc3ccccc3)s2)C(C)(C)c2ccccc21	-27.8	i	i	i	-9.66*	i
Cc1noc(C)c1COc1ccccc1C(=O)NNC(=O)c1ccccc1F	.	.	.	i	.	.
CCOC(=O)c1c(C)[nH]c(C)c1C(=O)COC(=O)c1cc2ccccc2cc1OC	-7.7	i	-7.73*	i	-2.83	i
Fc1ccc(Br)cc1C1C=C(c2ccc(Br)cc2)Nc2ncnn21 (stereo not drawn)	-7.6	i	i	-12.4*	-1.22	i
COc1ccccc1NCCC(=O)OCC(=O)Nc1ccccc1F	.	.	.	i	.	.
Cc1c(C(=O)N2CCc3ccccc3C2)oc2ccc(S(=O)(=O)N3CCCCCC3)cc12	-18.1	i	-6.76*	i	0.45	i
COc1cc(NC(=S)NCCC(c2ccccc2)c2ccccc2)cc(OC)c1	-9.8	i	i	i	0.69	6*
O=C(OCc1ccccc1)N1C=CC2CC1c1c(Cl)cccc12 (stereo not drawn)	.	.	.	i	.	.
N#C/C(=C\c1ccc(O)cc1)C(=O)N1CCCC1	-7.7	i	i	i	0.74	i
CC(=O)c1cccc(NC(=O)C(C)OC(=O)Cc2c[nH]c3ccccc23)c1 (stereo not drawn)	-18.9	i	i	i	-1.54	i
COc1ccc(NC(=O)c2cccn(CC=C(C)C)c2=O)cc1	-5.4	i	i	i	1.12	i
CCOC(=O)c1ccc(NC(=S)Nc2ccccc2)cc1	-13.7	i	i	i	1.09	i
